# Results from different studies.
# PFF0160c E182D: Dihydroorotate dehydrogenase (quinone), mitochondrial (PFF0160c, Plasmodium falciparum, UniProt Q08210, E182D)
# PFF0160c: Dihydroorotate dehydrogenase (quinone), mitochondrial (PFF0160c, Plasmodium falciparum, UniProt Q08210)
# PROC: Vitamin K-dependent protein C (PROC, Homo sapiens, UniProt P04070)
# OPRK1: Kappa-type opioid receptor (OPRK1, Homo sapiens, UniProt P41145)
SMILES,target,observed,action,method,IC50 [nM]
Cn1cc(-c2ccc(-n3ccc(OCc4ccc(Cl)cn4)cc3=O)cn2)cn1,PFF0160c E182D,enzyme activity,inhibitor,absorbance,7020
Cc1cc(C(C)NC(=O)c2[nH]cc(-c3n[nH]c4cc(C(F)(F)F)ccc34)c2C)no1 (stereo not drawn),PFF0160c,enzyme activity,inhibitor,absorbance,> 100000
Cc1nc(NC2CCc3cc(Cl)ccc3C2)c2c(C)noc2n1 (stereo not drawn),PFF0160c,enzyme activity,inhibitor,absorbance,120
CCc1nc2nc(C)cc(Nc3ccc4c(c3)OCCO4)n2n1,PFF0160c E182D,enzyme activity,inhibitor,absorbance,> 10000
CNC(=O)[C@H](C)NC(=O)c1[nH]cc(Cc2ccc(C(F)(F)F)nc2)c1C,PFF0160c,enzyme activity,inhibitor,absorbance,39000
O=S(=O)(O)c1nc2ccccc2[nH]1,"racE (Bacillus subtilis, UniProt P94556, N75L)",enzyme activity,inhibitor,absorbance,198000
Cc1nc(Nc2ccc(S(F)(F)(F)(F)F)cc2)c2c(C(F)(F)F)noc2n1,PFF0160c,enzyme activity,inhibitor,absorbance,43
Cc1cc(Nc2ccc(C)c(Cl)c2)n2nc(C(F)(F)F)nc2n1,PFF0160c,enzyme activity,inhibitor,absorbance,29.1
Cc1c(Cc2ccc(F)c(F)c2)c[nH]c1C(=O)NC(C)c1nc[nH]n1 (stereo not drawn),PFF0160c,enzyme activity,inhibitor,absorbance,> 100000
CC(C)C[C@@H]1C(=O)N[C@H]([C@@H](C)O)C(=O)N[C@H](C)[C@@H](C)C(=O)O[C@@H](Cc2ccccc2)C(=O)N(C)[C@@H](C(C)C)C(=O)N2CCC[C@H]2C(=O)N(C)[C@H](Cc2ccccc2)C2=N[C@@H](CS2)C(=O)N[C@H](C)C2=N[C@@H](CS2)C(=O)N1C,PROC,enzyme activity,inhibitor,,66600
Cc1nc(NC2Cc3cc(F)c(F)cc3C2)c2c(C(F)(F)F)noc2n1,PFF0160c,enzyme activity,inhibitor,absorbance,22
CC(=O)c1c(Nc2c(C)cc(C)cc2C)oc(C)cc1=O,PFF0160c E182D,enzyme activity,inhibitor,absorbance,659
Cc1noc2nc(C(F)(F)F)nc(Nc3ccc(S(F)(F)(F)(F)F)cc3)c12,PFF0160c,enzyme activity,inhibitor,absorbance,250
Cc1c(C(=O)NC(C)c2nc[nH]n2)[nH]c(Cl)c1Cc1ccc(C(F)(F)F)nc1 (stereo not drawn),PFF0160c,enzyme activity,inhibitor,absorbance,> 100000
CC[C@H]1NC(=O)[C@@H]2CSC(=N2)[C@@H](Cc2ccccc2)N(C)C(=O)[C@@H]2CCCN2C(=O)[C@H](C(C)C)N(C)C(=O)[C@H](Cc2ccccc2)OC(=O)[C@H](C)[C@@H](C)NC(=O)[C@@H]([C@@H](C)O)NC(=O)[C@@H](CC(C)C)N(C)C(=O)[C@@H]2CSC1=N2,PROC,enzyme activity,inhibitor,,79000
Cc1c(C2(c3cccc(C(F)(F)F)c3)CC2)c[nH]c1C(=O)NC(C)c1nc[nH]n1 (stereo not drawn),PFF0160c,enzyme activity,inhibitor,absorbance,30000
Cc1nc(NC2CCc3cc(Br)ccc3C2)c2c(C)noc2n1 (stereo not drawn),PFF0160c,enzyme activity,inhibitor,absorbance,530
Cc1c(Cc2ccc(C(F)(F)F)cc2F)c[nH]c1C(=O)NC(C)c1nc[nH]n1 (stereo not drawn),PFF0160c,enzyme activity,inhibitor,absorbance,350
Cc1ccc(O)c([C@H](CCN(C(C)C)C(C)C)c2ccccc2)c1,OPRK1,ligand displacement,,radioligand,6710
CC(c1ccc(Cl)c(Cl)c1)c1nn2c(-c3ccccc3F)nnc2s1 (stereo not drawn),PFF0160c,enzyme activity,inhibitor,absorbance,541
Cc1nc(Nc2ccc(S(F)(F)(F)(F)F)cc2)c2c(C)noc2n1,PFF0160c,enzyme activity,inhibitor,absorbance,36
CC1CN(Cc2ccc(-c3ccc(C(=O)NCC4CCCO4)cn3)cc2)CC(C)O1 (stereo not drawn),PFF0160c E182D,enzyme activity,inhibitor,absorbance,3280
Cc1nc(NC2CCc3ccc(Cl)cc3C2)c2c(C)noc2n1 (stereo not drawn),PFF0160c,enzyme activity,inhibitor,absorbance,17
CN(C)S(=O)(=O)c1ccc(Sc2ccccc2)c(C(=O)N2CCCC(C(N)=O)C2)c1 (stereo not drawn),PFF0160c,enzyme activity,inhibitor,absorbance,3670
Cc1c(C2(c3ccc(C(F)F)nc3)CC2)c[nH]c1C(=O)NC(C)c1nc[nH]n1 (stereo not drawn),PFF0160c,enzyme activity,inhibitor,absorbance,> 30000
COc1ccc(-n2ccnc2SCC(=O)Nc2cc(C)ccc2C)c(OC)c1,PFF0160c,enzyme activity,inhibitor,absorbance,324
O=C(Nc1ccccc1)OCC(CN1CCCCC1)OC(=O)Nc1ccccc1 (stereo not drawn),OPRK1,ligand displacement,,radioligand,1420
